Compound activity from PubChem.
Sampled rows, rich in hits. Any-hit rate of the full collection: about 12%.
ABCG2 block: ABCG2 efflux pump inhibitors, primary screen, multiplex with ABCB1, IgMXP3 cells, flow cytometry. inhibition, % at 6.6 µM. 190,000 compounds, 0.1% hits. JC-1 efflux. Broad substrate specificity ATP-binding cassette transporter ABCG2 (Homo sapiens), Q9UNQ0;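 active means inhibition above 80%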
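Assay system – ABCG2 IgMXP3 and barcoded ABCB1 CCRF-Adr cell mix · Input – 3 million cells/mL in well · Reagent – JC-1 fluorescent substrate · Compound – single test compound dose, 6.6 µM final · Timing – 10 min exposure at 25 °C with rotation, no wash · Detection – flow cytometry of retained JC-1 fluorescence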
RAM network inh: inhibitors of the yeast RAM network, primary screen, dse1pr::URA3 reporter, 5-FOA selection; 190,000 compounds, 1.8% hits; inhibition, % at 50 µM; S. cerevisiae dse1pr::URA3 reporter, 5-FOA growth OD615, 2 d; analog-sensitive cbk1-as2 kinase mutant strain;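 active means inhibition above a set limit, 3 SD over mean compound inhibition, cut at about 8.4% in these data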;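 further: inhibition rescues growth on 5-FOA so higher OD means more RAM inhibition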
L major viab: Leishmania major promastigote growth inhibition, primary screen; Leishmania major promastigotes, resazurin fluorescence viability; inhibition, % at 10 µM; 200,000 compounds, 9% hits; AID 1063, 2008; in the data active means inhibition above about 50%;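 further: promastigotes grown with compound for 44 hours at 28 °C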
ABCB1 block: ABCB1 efflux pump inhibitors, primary screen, cell-based, multiplex, flow cytometry, ABCG2 counter-screen; 190,000 compounds, 0.067% hits; CCRF-Adr cells, JC-1 efflux; ATP-dependent translocase ABCB1 (Homo sapiens), P08183; inhibition, % at 6.6 µM; AID 1326, 2008; in the data active means inhibition above about 40%;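 further: higher value means more JC-1 retained so stronger ABCB1 efflux block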
Target sequence (P08183 whole entry, looked up): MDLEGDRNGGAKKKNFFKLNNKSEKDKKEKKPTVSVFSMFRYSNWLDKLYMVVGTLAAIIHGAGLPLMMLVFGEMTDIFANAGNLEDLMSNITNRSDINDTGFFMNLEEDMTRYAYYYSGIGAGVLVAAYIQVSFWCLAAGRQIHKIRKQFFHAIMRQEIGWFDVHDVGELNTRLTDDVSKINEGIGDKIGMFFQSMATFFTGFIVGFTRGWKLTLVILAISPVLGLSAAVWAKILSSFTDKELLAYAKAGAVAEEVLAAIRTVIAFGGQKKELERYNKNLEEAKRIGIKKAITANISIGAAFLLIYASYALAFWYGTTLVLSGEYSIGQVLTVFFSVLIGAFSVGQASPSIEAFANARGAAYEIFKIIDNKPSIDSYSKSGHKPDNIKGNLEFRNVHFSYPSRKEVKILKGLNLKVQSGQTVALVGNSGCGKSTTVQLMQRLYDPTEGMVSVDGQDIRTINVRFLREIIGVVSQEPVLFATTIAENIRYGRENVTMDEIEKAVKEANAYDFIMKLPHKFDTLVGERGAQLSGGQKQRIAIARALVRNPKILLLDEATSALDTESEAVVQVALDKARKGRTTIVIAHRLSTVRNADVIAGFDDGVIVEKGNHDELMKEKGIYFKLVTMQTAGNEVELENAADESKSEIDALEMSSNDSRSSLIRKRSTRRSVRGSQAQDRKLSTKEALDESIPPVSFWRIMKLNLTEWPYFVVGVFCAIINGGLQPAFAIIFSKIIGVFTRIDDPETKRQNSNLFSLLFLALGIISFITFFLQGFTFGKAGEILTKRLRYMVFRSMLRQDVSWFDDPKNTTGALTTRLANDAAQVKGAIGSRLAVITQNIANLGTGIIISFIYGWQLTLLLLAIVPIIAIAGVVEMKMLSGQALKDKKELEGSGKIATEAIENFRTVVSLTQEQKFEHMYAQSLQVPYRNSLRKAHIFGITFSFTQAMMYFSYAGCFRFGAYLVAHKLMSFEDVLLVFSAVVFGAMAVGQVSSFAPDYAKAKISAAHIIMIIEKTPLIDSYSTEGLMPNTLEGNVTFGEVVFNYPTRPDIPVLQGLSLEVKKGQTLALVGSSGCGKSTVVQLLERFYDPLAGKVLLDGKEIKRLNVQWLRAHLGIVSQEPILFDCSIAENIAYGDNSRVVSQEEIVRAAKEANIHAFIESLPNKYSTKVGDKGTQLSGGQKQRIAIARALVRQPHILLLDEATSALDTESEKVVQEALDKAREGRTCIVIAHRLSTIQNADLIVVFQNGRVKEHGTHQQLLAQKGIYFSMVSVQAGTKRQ
WT yeast gro inh: growth inhibition of WT strain, primary screen, mitochondrial fusion inhibitor project, WT and mutant strains, chemical genetic. 190,000 compounds, 2.1% hits. mitochondrial fusion phenotypic screen. inhibition, % at 10 µM; in the data active means inhibition above about 58%; tested in S. cerevisiae
Large screens that a line does not name were inactive.

O=C(NC(=S)N(CCCCO)C1CCCCC1)c1sc2ccccc2c1Cl	L major viab 92
CCCCC(=O)Nc1cccc(NC(=S)NC(C)=O)c1	none
COc1ccc(S(=O)(=O)N(C)C)cc1NCC(=O)Nc1cccc(C#N)c1	none
CCC(C)NS(=O)(=O)c1cccs1 (centres undefined)	none
COc1cc(/C=N/NC(=O)C(N)=O)ccc1OCC(=O)N1C(C)CCCC1C (centres undefined)	none
O=C(CCN1CCC(c2ccccc2)C1)c1ccc2c(c1)OCCO2 (centres undefined)	L major viab 101 (no result: ABCG2 block, ABCB1 block)
COc1ccc(C(=O)n2c(SC)nc3cc4c(cc32)OCCO4)cc1	none
Oc1ccccc1C1=Nc2nc3ccccc3n2C(c2ccccc2)C1 (centres undefined)	L major viab 91
COc1ccc(CCNC(=O)CSc2nnc(Cc3cccn3C)n2C)cc1OC	none
O=C(CN1CCN(c2cccc(C(F)(F)F)c2)CC1)Nc1cccc(C(F)(F)F)c1	none
CN(Cc1cn(C)c2ccccc12)C(=S)Nc1cc(F)cc(F)c1	L major viab 74
O=C(Cn1c2ccccc2c(=O)c2cc([N+](=O)[O-])ccc21)Nc1ccccc1Cl	none
Cc1ccc(S(=O)(=O)N2CCCC2C(=O)NCc2ccc3c(c2)OCO3)cc1 (centres undefined)	none
Cc1cc2nc(/N=C(\N)NC(=O)N3c4ccccc4Sc4ccccc43)nc(C)c2cc1C	none
CC(=O)Nc1ccc(N(C(=O)Cc2c[nH]c3ccccc23)C(C(=O)NC2CCCCC2)c2ccco2)cc1 (centres undefined)	L major viab 60 (no result: ABCB1 block)
CC(=O)c1cc(CN2CCN(CCc3ccccc3)C(CCO)C2)cs1 (centres undefined)	L major viab 77
O=C(O)C1C2C=CC(C2)C1C(=O)NCc1ccc(Cl)c(Cl)c1 (centres undefined)	L major viab 53
COc1cc(/C=C2\SC(=O)N(c3ccccc3Cl)C2=O)cc([N+](=O)[O-])c1O	WT yeast gro inh 83
O=C1c2ccccc2C(=O)N1CC(=O)N1c2ccccc2Sc2ccc(C(F)(F)F)cc21	none
N#C/C(=C/c1ccc(N2CCCCC2)cc1)c1cccc(F)c1	L major viab 99
COc1cccc(CNC(=O)c2cccc(Br)c2)c1	L major viab 54
Cc1ncc(CO)c(/C=N/NC(=O)c2cc(Br)ccc2O)c1O	none
O=C(Cc1ccccc1)NNc1ccc2ccccc2c1	L major viab 96.1
COc1cc2c(cc1OC)CN(C1CC(=O)N(c3c(C)cccc3C)C1=O)CC2 (centres undefined)	none
Cc1ccc(CN2CCN(C3CSCCSC3)CC2CCO)cc1 (centres undefined)	none
N#CC1=C(N)N(c2ncn[nH]2)C2=C(C(=O)CCC2)C1c1ccc(F)cc1 (centres undefined)	none
CCCCCCCC(=O)NNC(=O)CCC(=O)O	none
Cc1[nH]c2ccccc2c1C(=O)CSc1n[nH]c(N)n1	none
COc1ccc(C(=O)OC(COc2ccccc2)Cn2ccnc2)cc1 (centres undefined)	L major viab 100
COc1ccc(N2C(=O)C(F)(F)C2c2ccc(C)cc2)cc1OC (centres undefined)	none
CCN(CC)S(=O)(=O)c1cc(NC(=O)COC(=O)c2ccc(NC(=O)CC#N)cc2)ccc1C	none
O=c1c2cc(N3CCOCC3)ccc2[nH]c(=S)n1CCc1ccccc1	none
COc1cc(CNCCc2ccccc2)ccc1OCC(=O)NC(C)(C)C	L major viab 99
O=C(Nc1nnc(-c2cccnc2)o1)c1cccc(Cl)c1	L major viab 55
CC(=O)Nc1ccc(S(C)(=O)=O)c(C)c1	none
CCS(=O)(=O)N1CCCC(C(=O)NCCN2CCC(Cc3ccccc3)CC2)C1 (centres undefined)	L major viab 90.4
COc1ccccc1N(C(=O)NCc1ccccc1)C1=NCC(C)S1 (centres undefined)	L major viab 56.6
Cc1ccccc1OCC(O)CN(Cc1ccccc1O)C1CCCCC1 (centres undefined)	L major viab 91.4
C/C(=N\NC(=O)c1ccc(CN2CCOCC2)cc1)c1cccc([N+](=O)[O-])c1	none
Cc1ccc(C)c(N/N=C2\CCCNC2=O)c1	L major viab 78.0
COc1ccc(C)cc1NC(=O)CN1CCN(C/C=C/c2ccccc2)CC1	L major viab 86
COc1ccc(C2CC(c3ccccc3)=NN2C(=O)COC(=O)c2cnc(Cl)c(Cl)c2)cc1 (centres undefined)	L major viab 97
COc1ccc(C(NC(=O)C(C)C)c2c(O)ccc3ccccc23)cc1OC (centres undefined)	L major viab 99
COC(=O)c1cccc(NC(=O)CCc2cc(OC)c(OC)c(OC)c2)c1	L major viab 59.1
Cc1ccc(OCCCN(C)C)c(Br)c1	L major viab 60
O=C(CSc1cccc[n+]1[O-])CSc1cccc[n+]1[O-]	L major viab 99
Cc1cc(C)c(NS(=O)(=O)c2ccc(NC(=O)/C=C/C(=O)O)cc2)c(C)c1	none
COC(=O)CNC(c1ccccc1)c1cc(Br)ccc1NC(=O)CNC(=O)OCc1ccccc1 (centres undefined)	none
CCOc1ccc(C(=O)Nc2ccc3c(c2)OCCO3)cc1OC	RAM network inh 8.5
COc1ccc(CNC(=O)C/C(C)=N/NC(=O)COc2ccccc2)cc1	none
Cc1ccc(Cn2cc(S(=O)(=O)c3ccc(C(C)C)cc3)c(=O)c3cc4c(cc32)OCO4)cc1	L major viab 65.2
CCCCCn1c(=O)[nH]c2cc(C(=O)NCCCN3CCC(C)CC3)ccc2c1=O	L major viab 57.9
COc1ccc(NC(=O)CCN2CCN(S(=O)(=O)c3ccc(Cl)cc3)CC2)cc1	L major viab 93
CCOC(=O)C1(Cc2ccc(OC)cc2)CCN(S(C)(=O)=O)CC1	none
Cc1cccc(OCCOc2ccccc2C=C(C#N)C#N)c1	L major viab 94
COc1ccc(C2C(C#N)=C(N)N(c3ccccc3)C3=C2C(=O)CCC3)cc1Cn1cc([N+](=O)[O-])cn1 (centres undefined)	L major viab 99
CCC(O)CC(C(=O)NNc1ccccc1)C(=O)NNc1ccccc1 (centres undefined)	L major viab 72
COC(=O)c1sc(NC(=O)CSc2nc3cccnc3n2C2CCCCC2)nc1C	L major viab 60.8
Cc1nc2c3ccccc3n(Cc3ccccc3F)c2s1	L major viab 55.9
CCOC(=O)c1c(NC(=O)CSc2ncnc3[nH]ncc23)sc2c1CCC(C)C2 (centres undefined)	none
C/C(=N\O)C(C)Oc1ccc(Cl)cc1 (centres undefined)	none
COCCNC(=O)/C(C#N)=C/C(C)=C/c1ccccc1	L major viab 74
C1CN(c2nc3nonc3nc2N2C[C@H]3CC[C@H]2C3)CCS1	none
